In PMC4203399 (Journal of Medicinal Chemistry, 2014):
Converted amounts (≈) assume the structure as drawn. “Also recorded” adds a separate entry of the source.

Tests used:
[1] = molecular target: recombinant NS5BCΔ21 1b (Hepatitis C virus genotype 1b, UniProt O92972); experiment: NS5B primer dependent elongation; format: biochemical
[2] = molecular target: recombinant NS5BCΔ21 mutant M423T (Hepatitis C virus genotype 1b, UniProt O92972, M2842T); experiment: NS5B mutant counterscreen assay, M423T; format: biochemical; conditions: M423T relative to NS5B WT (IC50 = 4.3 μM)
[3] = system: genotype 1b HCV subgenomic replicon in Huh-5-2 cells; format: cell-based, hepatitis C virus
[4] = thermodynamic and kinetic water solubility; format: physicochemical
How it was run: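 Test compound solutions shaken in a shaker bath for 48 h at room temperature, then filtered. Dissolved compound quantified by LC–UV–MS against calibration curves made from standard solutions in methanol. Determinations in triplicate.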

[5] = system: Huh-9-13 cells; experiment: vital stains; format: cell-based
How it was run: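 Huh-9-13 replicon cells seeded at 25.000 cells/dish in complete DMEM without G418. Next day, treated with test compound (90 μM), an NS3 protease inhibitor (15 μM) or DMSO for 3 days at 37 °C, 5% CO2. Stained 30 min with Nile Red (2 μg/mL), monodansylcadaverine (50 μM) or LipidTOX Red (1/1000), then imaged live by confocal microscopy.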

[6] = system: Huh-5-2 cells; experiment: microscopic examination of cell morphology in the replicon assay; format: cell-based; conditions: 72 h of compound treatment

Structure (SMILES) | fold higher NS5B inhibitory activity than parent compound 1 [1] | fold more active than o-chlorine derivative 2c (NS5B) [1] | fold change [2] | assessment of anti-HCV activity in the replicon assay (in words) [3] | solubility kinetic at 48 h ([4]; kinetic from dmso stock) [µM] | solubility thermodynamic at 48 h ([4]; thermodynamic from solid) [µM] | induction of multilamellar bodies (monodansylcadaverine stain) ([5]; 90 μM) | neutral lipids content (Nile Red and LipidTOX red stain) ([5]; 90 μM) | SI (ratio of CC50 to EC50) [3] | effect on cell morphology (microscopic analysis) [6] | induction of phospholipidosis/steatosis (different stainings) [5]
CN1c2c(C(=O)Nc3ccc(NS(C)(=O)=O)cc3)nn(-c3cccc(Cl)c3)c2-c2ccccc2S1(=O)=O [2a, 1-(3-Chlorophenyl)-4-methyl-N-{4-[(methylsulfonyl)amino]phenyl}-1,4-dihydropyrazolo[4,3-c][1,2]benzothiazine-3-carboxamide 5,5-Dioxide] | about 5 fold | about 4 fold | ~2 | selective anti-HCV activity without any antimetabolic effect | 0.275 (≈ 0.154 µg/mL) | 0.00398 (≈ 0.00222 µg/mL) | did not induce multilamellar bodies | significantly altered the neutral lipids content | – | – | –
CN1c2c(C(=O)Nc3ccc(NS(C)(=O)=O)cc3)nn(-c3ccc(Cl)cc3)c2-c2ccccc2S1(=O)=O [2b, 1-(4-Chlorophenyl)-4-methyl-N-{4-[(methylsulfonyl)amino]phenyl}-1,4-dihydropyrazolo[4,3-c][1,2]benzothiazine-3-carboxamide 5,5-Dioxide] | – | ~2 fold | – | selective anti-HCV activity without any antimetabolic effect | – | – | – | – | > 28 | did not show any significant cell morphological alterations; also recorded: did not display any significant effects on cell morphology; also recorded: did not exhibit any cell morphological alterations; also recorded: did not show any significant alteration in cell morphology; also recorded: did not display any antimetabolic and cell morphology alteration effects | induced pospholipidosis/steatosis
